Each molecule was assayed on HEp-2 viability, luminescence (CellTiter-Glo) (assay: HEp-2 cell cytotoxicity, dose response, cytotoxicity control for RSV antiviral project, synthesized compounds, set 10 (AID 504825)).
Summary of the method: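 Controls: Cell-only wells, 100% reference | Assay system: Uninfected HEp-2 human cells, compound cytotoxicity | Input: 10,595 HEp-2 cells per well | Measured by: CellTiter-Glo luminescence | Repeats: Triplicate | Buffer or medium: DMEM/F12 | Schedule: 6 d compound exposure, 37 °C | Evaluation: % viability and CC50, 4-parameter fit | Dosing: 8-point twofold dilution series, 0.5% DMSO final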

In order of rising CC50:
1. Cc1ccc(NC(=O)[C@@H]2CCCN2S(=O)(=O)c2cccc3cccnc23)c(C)c1  29 µM
2. COc1ccc(C)c(NC(=O)[C@@H]2CCCN2S(=O)(=O)c2cccc3cccnc23)c1  47.7 µM
3. Cc1cc(NC(=O)[C@@H]2CCCN2S(=O)(=O)c2cccc3cccnc23)n(C(C)(C)C)n1  55.1 µM

— PubChem BioAssay AID504825 (Southern Research Specialized Biocontainment Screening …, 2011)
